# Source: article PMC6128401 (Molecular pharmaceutics, 2017)
# Assays:
# [1] = target: T1, A431-CCK2R cell line expressing the human CCK2R (Homo sapiens, UniProt P32239); assay: Cell uptake; assay type: cell-based; details: A431-CCK2R cells, 2 h incubation, 0.4 nM
# T1 sequence (P32239 1-447): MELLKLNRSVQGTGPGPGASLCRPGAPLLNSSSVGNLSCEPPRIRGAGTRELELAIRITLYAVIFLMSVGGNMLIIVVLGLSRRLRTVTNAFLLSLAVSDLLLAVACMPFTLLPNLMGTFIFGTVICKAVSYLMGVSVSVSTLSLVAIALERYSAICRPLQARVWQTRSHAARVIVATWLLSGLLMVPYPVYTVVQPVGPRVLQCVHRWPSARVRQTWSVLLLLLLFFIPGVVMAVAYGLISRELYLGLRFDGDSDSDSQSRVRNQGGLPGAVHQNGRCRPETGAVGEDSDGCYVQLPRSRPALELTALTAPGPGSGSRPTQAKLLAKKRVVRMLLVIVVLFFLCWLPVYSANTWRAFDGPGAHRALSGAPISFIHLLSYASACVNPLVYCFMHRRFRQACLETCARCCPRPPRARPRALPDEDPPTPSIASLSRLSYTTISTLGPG
# Outline: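 A431-CCK2R and A431-mock cells were cultured in DMEM with 10% FBS, penicillin/streptomycin/L-glutamine at 37°C, 5% CO₂. They were seeded at 1.0×10⁶ cells/well and grown 48 h to confluency. Peptides were labelled with ¹⁷⁷LuCl₃ (~50 GBq/µmol) in ascorbate buffer pH 5 with gentisic acid and L-Met, 80°C. Triplicate wells received ~100,000 cpm (0.4 nM) for 2 h. The internalized fraction was gamma-counted as % of total added.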
# [2] = Chemical stability in phosphate buffered saline; assay type: physicochemical; details: PBS at RT, up to/after 4 h incubation
# Outline: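 ¹⁷⁷Lu-labelled peptide (120 pmol/mL) was kept in phosphate buffered saline at room temperature. Aliquots were taken at intervals up to […] and analysed by HPLC for percentage intact radiopeptide relative to post-labelling radiochemical purity.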
# [3] = Stability against enzymatic degradation in human serum; assay type: in vitro ADME
# Outline: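 The ¹⁷⁷Lu-labelled peptide was incubated in human serum at 37°C and sampled at time points up to 24 h. Proteins were precipitated with acetonitrile (1:1.5) and centrifuged; supernatant was diluted 1:1 with water before HPLC for intact radiopeptide. Half-life came from first-order exponential decay fitting.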
# [4] = assay type: physicochemical
# Outline: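 Labelling used ~2 GBq ¹⁷⁷LuCl₃ in 1 mL dilute HCl, heated at 80°C for 15-25 min. Kits were stored up to 6 months; labelled product was held up to 48 h at room temperature or −20°C. Radiochemical purity was measured by RP-HPLC.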
# A431-CCK2R xenografts [5] = assay: Biodistribution: uptake in receptor-positive tumour xenograft; assay type: in vivo, BALB/c nude mice; details: 30 min p.i.
# Outline: (§1)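 Female and male BALB/c nude mice, 5-6 weeks old, carried A431-CCK2R and A431-mock xenografts in opposite flanks (2×10⁶ cells each). Tumours grew for ~14 days to ~0.2 g. Kit-prepared ¹⁷⁷Lu-peptide, 1 MBq (20 pmol; 50 GBq/µmol), was injected into the tail vein. Groups of five were killed at 30 min, 4 h, 1 d, 2 d, 3 d and 7 d; dissected tissues were gamma-counted and expressed as % IA/g.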
# [6] = Biodistribution: uptake in normal organs and tissues; assay type: in vivo, BALB/c nude mice; details: 30 min p.i.
# Outline: as §1
# A431-CCK2R xenografts [7] = assay: Experimental radionuclide therapy, receptor-positive tumour growth; assay type: in vivo, BALB/c nude mice; details: for mean SGR A431-CCK2R: single i.v. treatment; for TVDT increase by a factor in comparison to the control group: A431-CCK2R tumours
# A431-mock xenografts = assay: Experimental radionuclide therapy, receptor-negative tumour growth; assay type: in vivo, BALB/c nude mice; details: for mean SGR A431-mock: single i.v. treatment
# [8] = Medullary toxicity: white blood cell and platelet counts; assay type: in vivo, BALB/c nude mice
# Outline: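 Double-xenografted nude mice were dosed as in the therapy study (saline, 15 or 30 MBq i.v.), n=5. Weekly, 0.1 mL venous blood was drawn from the superficial temporal vein by lancet, up to eight samples per animal. White blood cells and platelets were counted on an automatic haematology analyser. Counts were expressed relative to basal values (week −2 = inoculation; week 0 = treatment).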
# [9] = Renal toxicity: creatinine and urea in serum; assay type: in vivo, BALB/c nude mice
# Outline: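 The same treated double-xenografted nude mice (saline, 15 or 30 MBq i.v.; n=5) gave weekly venous blood samples. Serum creatinine and urea were measured with specific kits on a semiautomatic biochemical analyser. Values were compared between treated and control groups over weeks from cell inoculation (week −2) onward.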
# [10] = 15 MBq, one week after treatment
# [11] = 15 MBq group, week 0 (week of treatment)
# [12] = 15 MBq group, week -2 (cell inoculation)
# [13] = 30 MBq group, week 0 (week of treatment)
# [14] = 30 MBq group, week -2 (cell inoculation)
structure (smiles),measurement,setting,value
"CCCC[C@H](NC(=O)[C@H](Cc1c[nH]c2ccccc12)NC(=O)[C@H]1CCCCNC(=O)[C@H](NC(=O)CN2CCN(CC(=O)O)CCN(CC(=O)O)CCN(CC(=O)O)CC2)CCC(=O)N[C@@H](C)C(=O)N[C@@H](Cc2ccc(O)cc2)C(=O)N1)C(=O)N[C@@H](CC(=O)O)C(=O)N[C@@H](Cc1ccccc1)C(N)=O [^177Lu-DOTA-cyclo-MG2, metal not drawn]",internalized radioligand fraction (% of total),[1],16.1±1.9%
same,RCP during incubation in PBS,[2],above 98%
same,half-life,[3],17.8 h
same,mean RCP for the different time points after storage of the kits,"[4]; kit storage up to 6 months, n=4",97.8±1.3%
same,RCP after preparation,"[4]; kit-prepared, directly after preparation",97.8±1.3%
same,RCP at 24 h after preparation,[4]; stored at RT,96.3±1.4%
same,maximal tumour uptake,A431-CCK2R xenografts [5],5.99 % IA/g
same,"kidney uptake, maximal value",[6],2.64 % IA/g
same,mean SGR A431-CCK2R,A431-CCK2R xenografts [7]; 15 MBq group (0.6 nmol),0.048±0.011
same,mean SGR A431-CCK2R,A431-CCK2R xenografts [7]; 30 MBq group (1.2 nmol),0.033±0.002
same,TVDT increase by a factor in comparison to the control group,A431-CCK2R xenografts [7]; high activity group (30 MBq),2.5
same,TVDT increase by a factor in comparison to the control group,A431-CCK2R xenografts [7]; low activity group (15 MBq),1.7
same,mean SGR A431-mock,A431-mock xenografts; 15 MBq group (0.6 nmol),0.068±0.005
same,mean SGR A431-mock,A431-mock xenografts; 30 MBq group (1.2 nmol),0.042±0.004
same,TVDT increase by a factor in comparison to the control group,"A431-mock xenografts; A431-mock tumours, high activity group (30 MBq)",1.8
same,reduction in PLT counts compared to the basal value,[8]; [10],51.2-52.8%
same,reduction in WBC counts compared to the basal value,[8]; [10],37.8-40.8%
same,PLT value,"[8]; 15 MBq, week 1 after treatment, reference 558-1,454",531±45 ×10^9/L
same,decline of PLT value compared to the basal value,"[8]; 30 MBq, after treatment",44.8-58.0%
same,reduction of WBC value compared to the basal value,"[8]; 30 MBq, week 1 after treatment",67.2-70.9%
same,WBC value below the lower reference limit,"[8]; 30 MBq, week 1 and 2 after treatment, reference 3.11-13.04",2.17-2.94 ×10^9/L
same,PLT value below the reference values,"[8]; 30 MBq, week 2 and 3 after treatment",524-549 ×10^9/L
same,Creatinine (reference value 0.1-0.5),[9]; [11],0.3 ± 0.1 mg/dL
same,Urea (reference value 17-38),[9]; [11],25 ± 7 mmol/L
same,Creatinine (reference value 0.1-0.5),"[9]; 15 MBq group, week 1",0.2 ± 0.1 mg/dL
same,Urea (reference value 17-38),"[9]; 15 MBq group, week 1",27 ± 6 mmol/L
same,Creatinine (reference value 0.1-0.5),"[9]; 15 MBq group, week 2",0.3 ± 0.2 mg/dL
same,Urea (reference value 17-38),"[9]; 15 MBq group, week 2",34 ± 3 mmol/L
same,Creatinine (reference value 0.1-0.5),"[9]; 15 MBq group, week 3",0.2 ± 0.1 mg/dL
same,Urea (reference value 17-38),"[9]; 15 MBq group, week 3",34 ± 5 mmol/L
same,Creatinine (reference value 0.1-0.5),"[9]; 15 MBq group, week 4",0.5 ± 0.2 mg/dL
same,Creatinine (reference value 0.1-0.5),"[9]; 15 MBq group, week 5",0.7 mg/dL
same,Creatinine (reference value 0.1-0.5),"[9]; 15 MBq group, week -1",0.2 ± 0.1 mg/dL
same,Urea (reference value 17-38),"[9]; 15 MBq group, week -1",32 ± 2 mmol/L
same,Creatinine (reference value 0.1-0.5),[9]; [12],0.1 ± 0.02 mg/dL
same,Urea (reference value 17-38),[9]; [12],30 ± 4 mmol/L
same,urea above the upper limit of the reference value,"[9]; 15 MBq, beginning from week 4 after treatment",40 to 44 mmol/L
same,Creatinine (reference value 0.1-0.5),[9]; [13],0.2 ± 0.1 mg/dL
same,Urea (reference value 17-38),[9]; [13],27 ± 2 mmol/L
same,Creatinine (reference value 0.1-0.5),"[9]; 30 MBq group, week 1",0.2 ± 0.1 mg/dL
same,Urea (reference value 17-38),"[9]; 30 MBq group, week 1",37 ± 3 mmol/L
same,Creatinine (reference value 0.1-0.5),"[9]; 30 MBq group, week 2",0.3 ± 0.2 mg/dL
same,Creatinine (reference value 0.1-0.5),"[9]; 30 MBq group, week -1",0.3 ± 0.2 mg/dL
same,Urea (reference value 17-38),"[9]; 30 MBq group, week -1",29 ± 4 mmol/L
same,Creatinine (reference value 0.1-0.5),[9]; [14],0.2 ± 0.1 mg/dL
same,Urea (reference value 17-38),[9]; [14],26 ± 3 mmol/L
same,urea levels above the reference limit,"[9]; 30 MBq, beginning from week 2 after treatment",39 to 63 mmol/L
same,creatinine levels above the reference limit,"[9]; 30 MBq, beginning from week 3 after treatment",0.6 to 0.8 mg/dL
